In ChEMBL document CHEMBL5724801, “EUbOPEN Chemogenomics Library - Multiplex” (2024):
Where “and” joins values, the source holds several entries; their conditions need not be identical. Equal entries are not always repeated.

What follows are molecules tested on HEK-293T (assay: Multiplex assay against HEK293T). Conditions: human, 12 h, 1 µM, compound concentration 1 uM.
Assay type: toxicity, cell-based
How it was run: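 Live cells were stained at seeding with Hoechst33342, BioTracker Green Microtubule Cytoskeleton Dye, MitoTracker Red and Annexin V Alexa Fluor 680. Following compound addition, they were imaged on a CQ1 microscope at 37°C and 5% CO2 and gated by CellPathfinder machine learning into Hoechst high-intensity objects or normal cells, with normal cells split into healthy, pyknosed or fragmented nuclei and pyknosed cells into mitotic or apoptotic. Tubulin, mitochondrial-mass and membrane-permeability phenotypes are per cents of healthy-nucleus cells.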

SMILES | Population Apoptotic (%) | Population Fragmented Nuclei (%) | Population Healthy Nuclei (%) | Population Hoechst High Intensity Objects (%) | Population Membrane Permeable-Phenotype (%) | Population Mitochondria Different-Phenotype (%) | Population Mitotic Cells (%) | Population Normal (%) | Population Pyknosed Nuclei (%) | Population Tubulin-Different-Phenotype (%)
CC(C)C[C@H](CO)Nc1nc(S[C@@H](C)c2ccccc2)nc2nc(N)sc12 [AZD-8797] | 39% and 46% | 2% and 8% | 81% and 72% | 4% and 7% | 0% | 44% and 57% | 60% and 53% | 95% and 92% | 15% and 18% | 27% and 22%
CC(C)(c1ccc(O)cc1)c1ccc(O)cc1 [BISPHENOL A] | 8.05% and 13.14% | 5.16% and 3.01% | – | 0% and 0.6% | 0% and 4.17% | 34.18% and 33.33% | 91.95% and 86.86% | 100% and 99.4% | 36.61% and 82.53% | –

Same assay, conditions: human, 12 h, 1 µM, compound concentration 1 uM

SMILES | Total Cell Count
CC(C)C[C@H](CO)Nc1nc(S[C@@H](C)c2ccccc2)nc2nc(N)sc12 [AZD-8797] | 326 and 356
CC(C)(c1ccc(O)cc1)c1ccc(O)cc1 [BISPHENOL A] | 407 and 167

Same assay, conditions: human, 12 h, 10 µM, compound concentration 10 uM

SMILES | Population Apoptotic (%) | Population Fragmented Nuclei (%) | Population Healthy Nuclei (%) | Population Hoechst High Intensity Objects (%) | Population Membrane Permeable-Phenotype (%) | Population Mitochondria Different-Phenotype (%) | Population Mitotic Cells (%) | Population Normal (%) | Population Pyknosed Nuclei (%) | Population Tubulin-Different-Phenotype (%)
CC(C)C[C@H](CO)Nc1nc(S[C@@H](C)c2ccccc2)nc2nc(N)sc12 [AZD-8797] | 65% and 67% | 9% and 6% | 71% and 75% | 10% | 0% | 70% and 75% | 34% and 32% | 89% | 18% | 56% and 39%
CC(C)(c1ccc(O)cc1)c1ccc(O)cc1 [BISPHENOL A] | 10.57% and 14.78% | 4.23% and 2.74% | – | 1.19% and 0.68% | 0% | 37.63% and 18.52% | 89.43% and 85.22% | 98.81% and 99.32% | 37.16% and 78.77% | –

Same assay, conditions: human, 12 h, 10 µM, compound concentration 10 uM

SMILES | Total Cell Count
CC(C)C[C@H](CO)Nc1nc(S[C@@H](C)c2ccccc2)nc2nc(N)sc12 [AZD-8797] | 279 and 345
CC(C)(c1ccc(O)cc1)c1ccc(O)cc1 [BISPHENOL A] | 335 and 147

Same assay, conditions: human, 24 h, 1 µM, compound concentration 1 uM

SMILES | Population Apoptotic (%) | Population Fragmented Nuclei (%) | Population Healthy Nuclei (%) | Population Hoechst High Intensity Objects (%) | Population Membrane Permeable-Phenotype (%) | Population Mitochondria Different-Phenotype (%) | Population Mitotic Cells (%) | Population Normal (%) | Population Pyknosed Nuclei (%) | Population Tubulin-Different-Phenotype (%)
CC(C)C[C@H](CO)Nc1nc(S[C@@H](C)c2ccccc2)nc2nc(N)sc12 [AZD-8797] | 37% and 45% | 7% | 76% and 81% | 3% and 5% | 0% | 25% and 42% | 62% and 54% | 97% and 94% | 15% and 11% | 16% and 14%
CC(C)(c1ccc(O)cc1)c1ccc(O)cc1 [BISPHENOL A] | 12.93% and 13.39% | 1.95% and 0.56% | 77.52% and 28.89% | 0.18% and 0% | 1.6% and 1.92% | 13.7% and 15.38% | 87.07% and 86.61% | 99.82% and 100% | – | 9.82% and 13.46%

Same assay, conditions: human, 24 h, 1 µM, compound concentration 1 uM

SMILES | Total Cell Count
CC(C)C[C@H](CO)Nc1nc(S[C@@H](C)c2ccccc2)nc2nc(N)sc12 [AZD-8797] | 400 and 421

Same assay, conditions: human, 24 h, 10 µM, compound concentration 10 uM

SMILES | Population Apoptotic (%) | Population Fragmented Nuclei (%) | Population Healthy Nuclei (%) | Population Hoechst High Intensity Objects (%) | Population Membrane Permeable-Phenotype (%) | Population Mitochondria Different-Phenotype (%) | Population Mitotic Cells (%) | Population Normal (%) | Population Pyknosed Nuclei (%) | Population Tubulin-Different-Phenotype (%)
CC(C)C[C@H](CO)Nc1nc(S[C@@H](C)c2ccccc2)nc2nc(N)sc12 [AZD-8797] | 54% and 51% | 8% and 9% | 73% and 77% | 9% and 8% | 0% | 64% and 71% | 45% and 48% | 90% and 91% | 17% and 12% | 39% and 36%
CC(C)(c1ccc(O)cc1)c1ccc(O)cc1 [BISPHENOL A] | 12.5% and 15.52% | 2.67% and 1.71% | 74.28% and 32% | 0% | 1.11% and 0% | 19.11% and 16.07% | 87.5% and 84.48% | 100% | 23.05% and 66.29% | –

Same assay, conditions: human, 24 h, 10 µM, compound concentration 10 uM

SMILES | Total Cell Count
CC(C)C[C@H](CO)Nc1nc(S[C@@H](C)c2ccccc2)nc2nc(N)sc12 [AZD-8797] | 346 and 393
CC(C)(c1ccc(O)cc1)c1ccc(O)cc1 [BISPHENOL A] | 486 and 175

Same assay, conditions: human, 48 h, 1 µM, compound concentration 1 uM

SMILES | Population Apoptotic (%) | Population Fragmented Nuclei (%) | Population Healthy Nuclei (%) | Population Hoechst High Intensity Objects (%) | Population Membrane Permeable-Phenotype (%) | Population Mitochondria Different-Phenotype (%) | Population Mitotic Cells (%) | Population Normal (%) | Population Pyknosed Nuclei (%) | Population Tubulin-Different-Phenotype (%)
CC(C)C[C@H](CO)Nc1nc(S[C@@H](C)c2ccccc2)nc2nc(N)sc12 [AZD-8797] | 43% and 24% | 15% and 12% | 78% and 79% | 1% and 3% | 0% and 1% | 16% and 24% | 56% and 75% | 98% and 96% | 6% and 8% | 10% and 13%
CC(C)(c1ccc(O)cc1)c1ccc(O)cc1 [BISPHENOL A] | 8.33% and 18.95% | 3.14% and 0% | 87.89% and 52.74% | 0.07% and 0.99% | 5.87% and 1.89% | – | 91.67% and 81.05% | 99.93% and 99.01% | – | –

Same assay, conditions: human, 48 h, 1 µM, compound concentration 1 uM

SMILES | Total Cell Count
CC(C)C[C@H](CO)Nc1nc(S[C@@H](C)c2ccccc2)nc2nc(N)sc12 [AZD-8797] | 663 and 681

Same assay, conditions: human, 48 h, 10 µM, compound concentration 10 uM

SMILES | Population Apoptotic (%) | Population Fragmented Nuclei (%) | Population Healthy Nuclei (%) | Population Hoechst High Intensity Objects (%) | Population Membrane Permeable-Phenotype (%) | Population Mitochondria Different-Phenotype (%) | Population Mitotic Cells (%) | Population Normal (%) | Population Pyknosed Nuclei (%) | Population Tubulin-Different-Phenotype (%)
CC(C)C[C@H](CO)Nc1nc(S[C@@H](C)c2ccccc2)nc2nc(N)sc12 [AZD-8797] | 60% and 52% | 16% and 15% | 72% and 75% | 7% and 6% | 0% | 57% and 52% | 39% and 47% | 92% and 93% | 11% and 8% | 28% and 21%
CC(C)(c1ccc(O)cc1)c1ccc(O)cc1 [BISPHENOL A] | – | 3.13% and 2.41% | 86.33% and 68.67% | 0% and 2.35% | 4.42% and 1.75% | 9.82% and 14.62% | 95.65% and 84.72% | 100% and 97.65% | 10.54% and 28.92% | –

Same assay, conditions: human, 48 h, 10 µM, compound concentration 10 uM

SMILES | Total Cell Count
CC(C)C[C@H](CO)Nc1nc(S[C@@H](C)c2ccccc2)nc2nc(N)sc12 [AZD-8797] | 416 and 530
